Bioassay records as filed in PubChem BioAssay.
miR-122 sensor = miR-122 Renilla sensor signal increase in Huh7, primary screen, miR-122 inhibitor project, cell-based, single point, plate reader; AID 602342, 2012; Huh7 miR-122 Renilla luciferase sensor, 48 h; neutral wells = 0, positive control = 100; activation (reporter increase), % at 12.5 µM; hit rate 0.3% among 340,000;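 active = mean replicate activation score at least 90 and every replicate individually at or above 90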;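 note: higher luciferase means less miR-122 activity so hits act as miR-122 inhibitors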
Jurkat NFkB inh = inhibitors of induced NF-kB luciferase reporter, primary screen, TCR NF-kB activation inhibitor project, cell-based, luminescence, uHTS; Jurkat, PMA/ionomycin-induced NF-kB luciferase reporter; inhibition, % at 4 µM; hit rate 0.53% among 330,000; in the data active = inhibition above about 50%
FGF22 binding = binders of human FGF22 protein, primary screen, FGF22 synaptogenesis inhibitor project, biophysical, thermal shift, single point; AID 651658, 2012; recombinant FGF22 thermal shift, SYPRO orange fluorescence; percent of sucrose octasulfate shift, DMSO zero; activity (Tm shift, normalised), % at 9.99 µM; hit rate 1.5% among 340,000;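 active = mean Tm shift, scaled 0 neutral to 100 positive control, at about 1.3% or above, every replicate too, limit read from the data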
Target sequence (Q9HCT0 whole entry, looked up): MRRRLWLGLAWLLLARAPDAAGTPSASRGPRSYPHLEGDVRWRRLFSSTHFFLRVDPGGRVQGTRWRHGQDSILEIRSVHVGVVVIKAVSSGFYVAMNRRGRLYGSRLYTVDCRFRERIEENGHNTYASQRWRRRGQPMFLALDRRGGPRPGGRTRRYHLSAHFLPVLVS
NR2E3 ag-1 = NR2E3 agonists in two-hybrid cells, primary screen, cell-based, luminescence, CHO-S, Gal4-NCOR/VP16-NR2E3 | Photoreceptor-specific nuclear receptor (Homo sapiens), Q9Y5X4 | luciferase | inhibition of corepressor binding, % at 3.98 µM | hit rate 0.35% among 360,000 | AID 602229, 2012;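 active = inhibition above the mean of all tested compounds plus 3 SD, cut at about 70% in these data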;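 note: 0% = DMSO with NR2E3 transfected cells and 100% = cells lacking NR2E3 construct; higher means lower luciferase signal from less NR2E3 corepressor binding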
NR2E3 ag-2 = inhibitors of NR2E3-RetCOR corepressor binding, primary screen, NR2E3 agonist project, biochemical, TR-FRET, GST-NR2E3, biotin-RetCOR | inhibition of corepressor binding, % at 4.78 µM | Photoreceptor-specific nuclear receptor (Homo sapiens), Q9Y5X4 | 1536-well | hit rate 0.12% among 320,000;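 active = percent inhibition above the cutoff of mean plus 3 SD of all tested compounds, set per screening campaign, cut at about 20% in these data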;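 note: 0% = DMSO wells and 100% = biotin wells as full block of FRET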
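Material – GST-tagged NR2E3 plus biotinylated RetCOR corepressor · Quantity – NR2E3 fusion 1.35 nM · Times – 5 h incubation at 4 °C · Medium – pH 7.5 Tris-based buffer · Technique – TR-FRET, Eu(K)-anti-GST donor, streptavidin-D2 acceptor, ex 340, em 617/671 nm · Benchmarks – high control biotin, low control 0.6% DMSO · Format – 1536-well plates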
697 NFkB inh = inhibitors of PMA/ionomycin-induced NF-kB reporter, 697 cells, primary screen, B-cell NF-kB inhibitor project, cell-based, luminescence, uHTS | 697 B-cell NF-kB luciferase reporter, 16 h | inhibition, % at 4 µM | hit rate 0.33% among 330,000 | AID 435022, 2010; in the data active = inhibition above about 35%
Jurkat NFkB conf = PMA/ionomycin-induced NF-kB reporter inhibitors, Jurkat retest, confirmation, T-cell NF-kB inhibitor project, cell-based, luminescence, single concentration; shares compounds with Jurkat NFkB inh; Jurkat NF-kB luciferase, 16 h; inhibition, % at 4 µM; hit rate 27% among 2,700; AID 435020, 2010;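 active = inhibition reaching about 45% at 4 µM in either replicate, limit read from the data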;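 note: plate controls were PMA/ionomycin stimulated DMSO wells for no effect and unstimulated DMSO wells for full effect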
The depositor's hits bear a star; · = no result shown; [ ] = remark or other dose. Sampled rows, rich in hits. Any-hit rate of the full collection: about 2.2%.

SMILES | miR-122 sensor | Jurkat NFkB inh | FGF22 binding | NR2E3 ag-1 | NR2E3 ag-2 | 697 NFkB inh | Jurkat NFkB conf
COc1cccc(NC(=O)C[C@@H]2CC[C@@H]3[C@H](COc4ccc(NS(=O)(=O)c5cccc(F)c5)cc4C(=O)N3C)O2)c1 | -27[16.7 µM] | · | 1 | · | · | · | ·
O=C(C[C@@H]1CC[C@H]2[C@@H](COC[C@@H](O)CN2S(=O)(=O)c2ccc(F)cc2)O1)N[C@@H]1CCN(Cc2ccccc2)C1 | -3[16.7 µM] | · | 0 | · | · | · | ·
C[C@@H]1CN([C@H](C)CO)S(=O)(=O)c2ccc(-c3cccnc3)cc2O[C@@H]1CN(C)CC1CC1 | 3[16.7 µM] | · | 0 | · | · | · | ·
C=C(C)COc1ccc(-c2n[nH]c(C)c2-c2ccc(OC)c(OC)c2)c(O)c1 | 17 | 67* | 0 | -26 | 2 | -13 | 50*
O=C(NNC(=O)C12CC3CC(CC(C3)C1)C2)c1ccccn1 | 6 | 72* | 0 | 6 | -3 | 23 | 23
CC(=O)c1cc2c(cc1NC(=O)Cn1nc(-c3ccc(C)cc3)ccc1=O)OCO2 | -2 | 53* | 0 | 0 | 2 | -19 | 14
Cc1c(C(=O)N2CCOCC2)[nH]c2c1C(=O)CC(c1ccccc1Cl)C2 (stereo not given) | 44 | 52* | · | -59 | 0 | -57 | 48*
CC(C)C1COC(c2cccc3ccccc23)=N1 (stereo not given) | -1 | -159 | 0 | -72 | 5 | -193 | -40
O=C(COc1ccccc1)Nc1cccc(-c2nc3cc4ccccc4cc3[nH]2)c1 | 0 | -231 | · | -80 | 0 | -155 | -120
CCCn1c(SCc2nc3ccccc3s2)n[nH]c1=O | 14 | -102 | 0 | -87 | -1 | -103 | ·
CCN1CCN(Cc2ccc(NC(=O)c3ccc(C)c(NC(=O)C(=O)c4c[nH]c5ccccc45)c3)cc2C(F)(F)F)CC1 | -27 | 95* | 41 | 27 | 3 | 0 | 24
CO[C@@H]1CN(C)C(=O)c2ccc(NS(=O)(=O)CC(F)(F)F)cc2OC[C@@H](C)N(CC2CCCCC2)C[C@H]1C | · | · | 0 | · | · | · | ·
CCC(=O)NC(c1cccs1)c1ccc2cccnc2c1O (stereo not given) | -10 | 63* | -1 | -7 | 3 | -41 | 47*
CCN1CCN(c2ccc(S(=O)(=O)N3CCCCC3)cc2NC(=O)/C=C/c2ccc([N+](=O)[O-])cc2)CC1 | -7 | 52* | 0 | 7 | 1 | -3 | 34
CCCC(=O)Nc1ccc2c(c1)C(=O)N(C)[C@@H]1CC[C@H](CC(=O)NCC(F)(F)F)O[C@H]1CO2 | -37[16.7 µM] | · | · | · | · | · | ·
CCN1C/C(=C/c2ccc(OC)c(O)c2)C(=O)/C(=C/c2ccc(OC)c(O)c2)C1 | · | 89* | 0 | 23 | 2 | -118 | 44*
CCOC(=O)c1[nH]c(C=O)c(C(=O)OCC)c1C | · | 59* | 0 | -4 | 1 | -31 | 39
O=C(N/N=C\c1c(O)ccc2ccccc12)c1ccc(S(=O)(=O)N2CCCCC2)cc1 | · | 55* | · | -10 | -3 | -21 | 73*
Cc1ccc(Nc2nc(-c3ccc(O)c(O)c3)cs2)nc1 | · | 53* | 42 | · | · | -34 | -1
O=C(C[C@H]1C[C@@H]2c3cc(NC(=O)Nc4ccc(F)cc4)ccc3O[C@@H]2[C@H](CO)O1)NC1CCCCC1 | -4[16.7 µM] | · | 0 | · | · | · | ·
Clc1ccc(-c2cc(-c3ccccc3)on2)cc1 | -1 | -173 | · | -52 | 3 | -210 | -92
CCSc1nc2ccccc2n1C(=O)/C=C\c1ccc(OC)c(OC)c1 | 34 | 53* | · | 11 | 2 | -136 | 42
Cc1ccc2nc(NC(=O)Cc3cccs3)sc2c1 | -4 | -95 | · | -136 | 2 | -107 | ·
O=C1/C(=C/c2ccc(N3CCOCC3)o2)SC(=Nc2ccccc2)N1CCc1c[nH]c2ccccc12 | -29 | 91* | · | 21 | 2 | -38 | 38
Cc1ccc(S(=O)(=O)Nc2ccc3c(c2)C(=O)N([C@@H](C)CO)C[C@@H](C)[C@@H](CN(C)S(=O)(=O)c2ccc(Cl)cc2)O3)cc1 | · | · | -1 | · | · | · | ·
O=C(/C=C/c1cccc(F)c1)N1CCc2ccccc21 | · | -197 | · | -187 | -2 | -245 | -140
